Measured values pooled from the literature.
Each line is one published result; the experiments were not run side by side.
Target: Proto-oncogene tyrosine-protein kinase Src (SRC, Homo sapiens, UniProt P12931)

SMILES	observed	method	concentration	remaining binding [%]
F[C@@H]1CCN(c2nccc(-c3cnn4ncccc34)n2)C1	binding		1 µM	100
CCOC(=O)c1cc2cc(-c3cc(C(=O)NCc4ccc(C(=O)O)cc4)nn3C)ccc2[nH]1	cell-free assay	competition with immobilised ligand	0.1 µM	93
N[C@H]1CCN(c2nccc(-c3cnn4ncccc34)n2)C1	binding		1 µM	88
CC(C)(C)c1ccc(-c2nc(CBr)nn2-c2cccc(O)c2)cc1	cell-free assay	competition with immobilised ligand	10 µM	79
FC(F)(F)Oc1cccc(-c2cnc3ccc(-c4ccncc4)nn23)c1	binding	competition with immobilised ligand	5 µM	56
COc1ccc2c(O[C@@H]3C[C@H]4C(=O)N[C@]5(C(=O)O)CC5/C=C\CCCCC[C@H](NC(=O)OC5CCCC5)C(=O)N4C3)cc(-c3csc(NC(=O)C(C)C)n3)nc2c1C (stereo partly shown)	cell-free assay	competition with immobilised ligand	1 µM	100
CC1CCCN1c1nccc(-c2cnn3ncccc23)n1 (stereo not shown)	binding		1 µM	100
O=C(c1ccc(Nc2ncc(Cl)c(-c3cc4ccccc4s3)n2)cc1)N1CCC(N2CCCC2)CC1	binding	competition with immobilised ligand	1 µM	62
N#Cc1ccccc1CSc1nnc2c(n1)[nH]c1ccccc12	binding	competition with immobilised ligand	10 µM	100
COc1cnc(Nc2cccc(S(N)(=O)=O)c2)nc1N1CCN(c2ccccc2)CC1	binding	competition with immobilised ligand	1 µM	100
Cc1c(NC(=O)c2cc(C(N)=O)nc3cc(F)ccc23)c(C(F)(F)F)nn1Cc1ccc(C#N)cc1	cell-free assay	competition with immobilised ligand	1 µM	81
C[C@@H]1CCN(c2nccc(-c3cnn4ncccc34)n2)C1	binding		1 µM	92
Nc1ncc2c(n1)-c1c([nH]c3ccc(C#CC4CC4)cc13)CCCC2	binding	competition with immobilised ligand	1 µM	100
Cc1cnn2ncc(-c3ccnc(N(C)C)n3)c2c1	binding		1 µM	100
COc1cc(-c2cn(C3CCc4ccccc4N(CC(F)(F)F)C3=O)nn2)ccc1-n1ccc(C)n1 (stereo not shown)	cell-free assay	competition with immobilised ligand	1 µM	100
CN(C)c1ncc(F)c(-c2cnn3ncccc23)n1	binding		1 µM	79
CCC(=N\O)/C(C)=C/c1ccc(F)cc1	cell-free assay	competition with immobilised ligand	1 µM	91
CN(CCCC(F)(F)F)c1nccc(-c2cnn3ncccc23)n1	binding		1 µM	100
CN([C@@H]1CCc2c(CC(=O)O)c3cc(S(C)(=O)=O)ccc3n2C1)S(=O)(=O)c1ccc(F)cc1	cell-free assay	competition with immobilised ligand	1 µM	96
COc1cnc(Nc2cccc(S(N)(=O)=O)c2)nc1N1CCN(c2ccccc2)C(=O)C1	binding	competition with immobilised ligand	1 µM	100
O=C(c1ccc(Nc2ncc(Cl)c(-c3ccc(Cl)s3)n2)cc1)N1CCC(N2CCCC2)CC1	binding	competition with immobilised ligand	1 µM	77
COC(=O)Nc1nc2ccc(C(=O)c3ccccc3)cc2[nH]1	cell-free assay	competition with immobilised ligand	10 µM	34
O=C(Nc1c[nH]nc1C(=O)NC1CCNCC1)c1cc(F)cc(F)c1	binding	competition with immobilised ligand	1 µM	100
C[C@@H](c1cccc(C#N)c1)n1cc(Cl)cc(C(N)=O)c1=N	cell-free assay	competition with immobilised ligand	1 µM	99
O=C(NCCCN1CCOCC1)c1ccc(Nc2nccc(-c3cc4ccccc4s3)n2)cc1	binding	competition with immobilised ligand	1 µM	100
